Experimental data as given in PubChem BioAssay.
Inconclusive results are not listed.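 Rule for the calls, unless noted: active = growth inhibition above 25% in both replicates, a cutoff set 3 SD above the mean; inconclusive = above 25% in only one replicate; inactive = the rest.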

Tests used:
[1] = OD615 S. cerevisiae growth inhibition, permissive medium, pilot counter-assay, permissive growth control for S. cerevisiae lifespan shortening project (AID 705); conditions: OD615, 24 h, at 10 µM, hits give high values
Outline: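 Test system: Saccharomyces cerevisiae strain carrying genetically modified DeaD replicative-lifespan system; buffer or medium: SC raffinose/galactose permissive medium; dosing: one dose 10 µM, DMSO 0.25% final; times: 24 h exposure, 30 °C; measured by: OD at 615 nm; read-out basis: growth inhibition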

[2] = Restrictive medium S. cerevisiae growth inhibition, OD615, pilot screen of yeast lifespan reduction project, restrictive growth control (AID 706;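 active = growth inhibition above a set limit, 3 SD over mean compound inhibition, in both replicates, cut at about 43% in these data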;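 note: modified DeaD lifespan yeast strain shifted to restrictive glucose medium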); conditions: OD615, 48 h, at 10 µM, hits give high values
Outline: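 material = engineered S. cerevisiae DeaD strain | buffer or medium = glucose-based CSMM-D restrictive medium | dosing = one concentration, 10 µM final, 0.25% DMSO | schedule = 4 h pre-growth plus 48 h compound exposure, 30 °C | detection = OD615 absorbance reading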

[3] = viability gain of MRP-1-high H69AR cells under doxorubicin, pilot screen, MRP-1 activator project, CellTiter-Glo, duplicate (AID 807;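 active = viability increase at or above a cutoff of the median across tested compounds plus 3 SD, cut at about 8.5% in these data, passing the limit was not always enough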;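 note: compound pretreatment 18-22 h then 72 h combined with doxorubicin; 0% = doxorubicin alone and 100% = vehicle without doxorubicin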); conditions: H69AR viability with doxorubicin, CellTiter-Glo luminescence; at 10 µM; hits give high values
[4] = growth suppression of beta-catenin knockout HCT116, pilot screen, human colon tumor cells (AID 823;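 active = cell viability at or below a set limit in both duplicate runs, the limit being the all-compound median minus 4 SD, cut at about 23% in these data, passing the limit was not always enough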;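 note: 0% = wells killed by 20 µM Hyamine and 100% = untreated DMSO cell wells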); conditions: CellTiter-Glo, 60 h, at 10 µM, hits give low values
[5] = growth suppression of PTEN-deleted HCT116, pilot screen, cell-based, HCT116 clonal line, CellTiter-Glo (AID 824;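 active = viability at or below 27.92% in each of two runs, the all-compound median minus 4 SD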;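 note: 0% = 20 µM Hyamine control and 100% = vehicle cell control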); conditions: 60 h, at 10 µM, hits give low values
[6] = inhibitors of the yeast RAM network, pilot screen, dse1pr::URA3 reporter, 5-FOA selection (AID 869;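 active = inhibition over a set limit, the all-compound mean plus 3 SD, in both replicate runs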;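 note: 0% = DMSO wells with no growth and 100% = 10 µM 1-NA-PP1 with full growth; RAM network block rescues cells from 5-FOA so hits raise OD615 growth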); conditions: S. cerevisiae dse1pr::URA3 5-FOA growth, OD615, 2 d; at 10 µM; hits give high values; strain carries analog-sensitive mutant Cbk1 kinase
[7] = RAM signaling pathway blockade in yeast – S. cerevisiae, Pdr1DBD-CYC8 efflux-inhibited sensitized strain, primary screen (AID 1298;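 active = RAM network inhibition above 8.4% in each of two replicates, 3 SD over the compound average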;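 note: 0% = DMSO untreated cells without growth and 100% = 10 µM 1-NA-PP1 full growth; higher means more yeast growth rescued from 5-FOA killing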); conditions: S. cerevisiae cbk1-as DSE1-URA3 strain, 5-FOA growth OD615, 2 d; at 50 µM; hits give high values

Cc1ccc(N2Cc3ccccc3OC(C)C2=O)cc1 (configuration not stated)
inactive: growth inhibition [1] -1.43% | growth inhibition [2] 0.105% | viability increase [3] -3.99% | viability [4] 90.3% | viability [5] 91.3% | inhibition [6] 0.735% | RAM network inhibition [7] 1.16%

O=C(Cn1c(=O)n(-c2ccccc2)c(=O)n1CC(=O)N1CCCCC1)N1CCCCC1
inactive: growth inhibition [1] -8.76% | growth inhibition [2] -2.77% | viability increase [3] -0.69% | viability [4] 107% | viability [5] 96.4% | inhibition [6] 0.495% | RAM network inhibition [7] 0.57%

C=CCNC(=O)c1ccc(C)cc1Cl
inactive: growth inhibition [1] -13.3% | growth inhibition [2] -2.44% | viability increase [3] -0.26% | viability [4] 95.5% | viability [5] 94.5% | inhibition [6] 1.02% | RAM network inhibition [7] 1.37%

CCc1nc(SCC(=O)c2ccc(C)c(C)c2)n[nH]1
inactive: growth inhibition [1] -9.29% | growth inhibition [2] 4.11% | viability increase [3] 2.14% | viability [4] 102% | viability [5] 104% | inhibition [6] 0.56% | RAM network inhibition [7] 6.63%

COc1ccc(-n2c(Cn3c(=O)sc4ccccc43)nnc2SCC(=O)N2CCCC2)cc1
inactive: growth inhibition [1] -1.82% | growth inhibition [2] 17.8% | viability increase [3] 0.25% | viability [4] 104% | viability [5] 102% | inhibition [6] 1.5% | RAM network inhibition [7] 3.39%

CCCCOc1ccc(/C(N)=N/O)cc1
inactive: growth inhibition [1] 7.3% | growth inhibition [2] 0.775% | viability increase [3] -5.85% | viability [4] 93.5% | viability [5] 93.7% | inhibition [6] 0.44% | RAM network inhibition [7] 1.83%

c1ccc(N2CCN(c3nnnn3-c3ccccc3)CC2)cc1
inactive: growth inhibition [1] -10.6% | growth inhibition [2] 3.73% | viability increase [3] -0.01% | viability [4] 76% | viability [5] 75.7% | inhibition [6] 1.12% | RAM network inhibition [7] 9%

O=C(CSc1nnnn1-c1cccc2c1CCCC2)N1CCOCC1
inactive: growth inhibition [1] -3.82% | growth inhibition [2] -27.1% | viability increase [3] -3.02% | viability [4] 95.4% | viability [5] 94.5% | inhibition [6] 0.68% | RAM network inhibition [7] 2.95%

Cc1nc2sc(C(c3ccco3)N3CCN(c4ccccc4)CC3)c(O)n2n1 (configuration not stated)
inactive: growth inhibition [1] -2.19% | growth inhibition [2] -0.705% | viability increase [3] 3.13% | viability [4] 97.3% | viability [5] 101% | inhibition [6] 1.73% | RAM network inhibition [7] 3%

NC(=O)CN1CCN(C(=O)NC2CCCCC2)CC1
inactive: growth inhibition [1] -18.1% | growth inhibition [2] -12.7% | viability increase [3] 0.06% | viability [4] 96% | viability [5] 97.9% | inhibition [6] 2.7% | RAM network inhibition [7] 2.11%

Cc1cccc(Cn2c(N(C)Cc3ccccc3)nc3c2c(=O)[nH]c(=O)n3C)c1
inactive: growth inhibition [1] -0.355% | growth inhibition [2] -7.32% | viability increase [3] -2.61% | viability [4] 75.6% | viability [5] 64.8% | inhibition [6] 2.08% | RAM network inhibition [7] 2.26%

O=C(C1CC(c2ccc(F)cc2)=NO1)N1CCN(Cc2ccccc2)CC1 (configuration not stated)
inactive: growth inhibition [1] -0.77% | growth inhibition [2] -2.39% | viability increase [3] -1.28% | viability [4] 96.2% | viability [5] 101% | inhibition [6] 1.8% | RAM network inhibition [7] 2.3%

COc1cccc(-c2cc(C(F)(F)F)nc(N3CCOCC3)n2)c1
inactive: growth inhibition [1] -4.32% | growth inhibition [2] -9.04% | viability increase [3] 0.16% | viability [4] 73.5% | viability [5] 77.8% | inhibition [6] 1.38% | RAM network inhibition [7] 6.83%

CC(=O)Nc1cc(-c2nn3c(C)nnc3s2)ccc1C
inactive: growth inhibition [1] 3.93% | growth inhibition [2] 1.4% | viability increase [3] -0.1% | viability [4] 98.7% | viability [5] 90.3% | inhibition [6] 3.41% | RAM network inhibition [7] 3.72%

Cc1onc(-c2ccccc2)c1C(=O)Nc1cccc(C#N)c1
inactive: growth inhibition [1] -20.3% | growth inhibition [2] -6.79% | viability increase [3] -2.52% | viability [4] 96.5% | viability [5] 88.5% | inhibition [6] 2.92% | RAM network inhibition [7] 4.56%

CCOC(=O)C1CCN(C(=O)c2oc3ccc(S(=O)(=O)N4CCCCCC4)cc3c2C)CC1
inactive: growth inhibition [1] 0.58% | growth inhibition [2] -20.9% | viability increase [3] -3.23% | viability [4] 72.8% | viability [5] 78.9% | inhibition [6] 1.73% | RAM network inhibition [7] 0.3%

COc1cccc(OCCCCSc2ncccn2)c1
inactive: growth inhibition [1] 0.33% | growth inhibition [2] 4.57% | viability increase [3] -2.94% | viability [4] 93.2% | viability [5] 90.2% | inhibition [6] -0.22% | RAM network inhibition [7] 4.14%

CCOC(=O)c1c(CN2CCCCC2)n(C)c2ccc(OC)c(S(=O)(=O)c3ccccc3)c12
inactive: growth inhibition [1] -6.81% | growth inhibition [2] -19.7% | viability increase [3] -3.9% | viability [4] 96.3% | viability [5] 92.4% | inhibition [6] 0.105% | RAM network inhibition [7] 3.27%

COc1ccc(N(CC(=O)Nc2ccc3c(c2)OCCO3)S(=O)(=O)c2c(C)nn(C)c2C)cc1
inactive: growth inhibition [1] -9.27% | growth inhibition [2] -19.9% | viability increase [3] -2.36% | viability [4] 99.4% | viability [5] 95.9% | inhibition [6] 0.73% | RAM network inhibition [7] 4.15%

Cc1nc2ccc(NC(=O)c3ccc(S(=O)(=O)N4CCOCC4)cc3)cc2s1
inactive: growth inhibition [1] -2.22% | growth inhibition [2] -2.84% | viability increase [3] 0.28% | viability [4] 95.3% | viability [5] 93.8% | inhibition [6] 3.07% | RAM network inhibition [7] 4.83%

COc1ccc(S(=O)(=O)Cc2ccc(C(=O)N3CCN(c4cc(Cl)ccc4C)CC3)o2)cc1
inactive: growth inhibition [1] -4.16% | growth inhibition [2] -10.7% | viability increase [3] -2.31% | viability [4] 76.8% | viability [5] 67% | inhibition [6] 2.08% | RAM network inhibition [7] 3.33%

CCCNC(=O)CS(=O)Cc1nc(-c2ccc(OC)cc2)oc1C (configuration not stated)
inactive: growth inhibition [1] -5.5% | growth inhibition [2] 19.6% | viability increase [3] -2.12% | viability [4] 97.2% | viability [5] 93.9% | inhibition [6] 1.62% | RAM network inhibition [7] 3.43%

Cn1c(Cn2c(=O)sc3ccccc32)nnc1SCC(=O)NCC1CCCO1 (configuration not stated)
inactive: growth inhibition [1] -6.81% | growth inhibition [2] -7.68% | viability increase [3] -1.15% | viability [4] 99.3% | viability [5] 90% | inhibition [6] 0.85% | RAM network inhibition [7] 2.22%

O=C1CC(c2cccs2)CC(O)=C1C=NCCN1CCNCC1 (configuration not stated)
inactive: growth inhibition [1] -11.8% | growth inhibition [2] -6.3% | viability increase [3] -0.54% | viability [4] 98.9% | viability [5] 97.2% | inhibition [6] 0.995% | RAM network inhibition [7] -0.42%

O=C(CSc1nc2c(c(=O)n1-c1ccc(Cl)cc1)SCC2)Nc1ccc2c(c1)OCCO2
inactive: growth inhibition [1] -7.54% | growth inhibition [2] 10.9% | viability increase [3] -2.7% | viability [4] 92% | viability [5] 84.8% | inhibition [6] 2.02% | RAM network inhibition [7] 4.16%

COc1cccc2c(=O)n(CC(=O)NC3CCCCC3)ccc12
inactive: growth inhibition [1] 0.435% | growth inhibition [2] -6.59% | viability increase [3] -1.27% | viability [4] 103% | viability [5] 90.3% | inhibition [6] 1.58% | RAM network inhibition [7] 4.45%

Cc1nnc(NC(=O)c2oc3cc(C)c(C)cc3c2C)s1
inactive: growth inhibition [1] -3.77% | growth inhibition [2] -4.99% | viability increase [3] -0.05% | viability [4] 105% | viability [5] 99.8% | inhibition [6] 1.64% | RAM network inhibition [7] 5.7%

NC(=O)CSc1nnc(Cn2c(=O)sc3ccccc32)n1CCc1ccccc1
inactive: growth inhibition [1] 1.14% | growth inhibition [2] 26.2% | viability increase [3] -1.54% | viability [4] 101% | viability [5] 94.2% | inhibition [6] 0.275% | RAM network inhibition [7] 4.54%

O=C(OCN1C(=O)c2ccccc2C1=O)c1ccco1
inactive: growth inhibition [1] -3.8% | growth inhibition [2] 0.045% | viability increase [3] -2.17% | viability [4] 96.7% | viability [5] 93.3% | inhibition [6] 3.23% | RAM network inhibition [7] 3.35%

O=C(Cn1cnc2c(cnn2-c2ccccc2)c1=O)NC1CCCC1
inactive: growth inhibition [1] 3.55% | growth inhibition [2] -3.13% | viability increase [3] 1.03% | viability [4] 99.2% | viability [5] 95.8% | inhibition [6] 1.77% | RAM network inhibition [7] 2.38%

Cc1oc(-c2cccs2)nc1CS(=O)CC(=O)NCCCN1CC(C)CC(C)C1 (configuration not stated)
inactive: growth inhibition [1] -8.47% | growth inhibition [2] -12.7% | viability increase [3] -1.75% | viability [4] 93.9% | viability [5] 92.4% | inhibition [6] 2.27% | RAM network inhibition [7] 3.39%

CCc1ccc(C2N(c3ccc(OC)cc3)C(=O)C3CCCN32)cc1 (configuration not stated)
inactive: growth inhibition [1] 2.83% | growth inhibition [2] -2.37% | viability increase [3] -1.6% | viability [4] 95.3% | viability [5] 101% | inhibition [6] 0.83% | RAM network inhibition [7] 0.23%

COc1cccc(C(=O)NCc2cn3ccsc3n2)c1
inactive: growth inhibition [1] -16.9% | growth inhibition [2] 4.09% | viability increase [3] -1.05% | viability [4] 110% | viability [5] 92.4% | inhibition [6] 2.06% | RAM network inhibition [7] 3.48%

CC(C)OC(=O)C1C2C=CC3(CN(C(C)c4ccc(Br)cc4)C(=O)C13)O2 (configuration not stated)
inactive: growth inhibition [1] -19.3% | growth inhibition [2] -19.3% | viability increase [3] -2.07% | viability [4] 96.8% | viability [5] 94.1% | inhibition [6] 0.395% | RAM network inhibition [7] 6.84%

CCn1cc(C2=NC(C(C)C)CO2)c2ccccc21 (configuration not stated)
inactive: growth inhibition [1] -12% | growth inhibition [2] -6.49% | viability increase [3] -2.74% | viability [4] 99.2% | viability [5] 95.9% | inhibition [6] 1.54% | RAM network inhibition [7] 2.06%

COc1ccccc1S(=O)(=O)Cc1ccc(C(=O)NCc2ccc3c(c2)OCO3)o1
inactive: growth inhibition [1] -4.21% | growth inhibition [2] -26.9% | viability increase [3] -2.83% | viability [4] 91.9% | viability [5] 87.4% | inhibition [6] 1.9% | RAM network inhibition [7] 6.73%
